Laboratory results: ChEMBL document CHEMBL5247630, “Rational design of the zonulin inhibitor AT1001 derivatives as potential anti SARS-CoV-2” (Eur J Med Chem, 2022)
Non-standard residues stand in square brackets, D forms with d. Residues, ends and D or L forms follow the SMILES beside them. *: point of attachment. Hyp = O=C(O)[C@@H]1C[C@@H](O)CN1; Tic = O=C(O)[C@@H]1Cc2ccccc2CN1; Octanoyl = CCCCCCCC(=O)*; Boc = CC(C)(C)OC(=O)*; tBu = CC(C)(C)*

Experiments:
[1] = target: T1, Replicase polyprotein 1ab (Severe acute respiratory syndrome coronavirus 2, UniProt P0DTD1); test: Inhibition of C-terminal His6-tagged recombinant SARS-CoV-2 MPro transfected in Escherichia coli BL21 (DE3) using Dabcyl-KTSAVLQSGFRKM-E(Edans)-NH2 as substrate preincubated for 15 mins followed by substrate addition measured after 30 mins by FRET assay
Summary of the method: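 Recombinant Mpro (20 nM final) was preincubated 15 min at room temperature with compound.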

[2] = target: T1, Replicase polyprotein 1ab; test: Binding affinity to C-terminal His6-tagged recombinant SARS-CoV-2 MPro transfected in Escherichia coli BL21 (DE3) assessed as dissociation constant by Cheng-Prusoff equation analysis
[3] = tested on: SARS-CoV-2; test: Antiviral activity against SARS-CoV-2 UC-1074 infected in African green monkey Vero cells assessed as reduction in virus-induced cytopathic effect incubated for 5 days by microscopic analysis; assay type: functional, organism-based; conditions: Severe acute respiratory syndrome coronavirus 2, UC-1074, Vero, 120 h
[4] = tested on: SARS-CoV-2; test: Antiviral activity against SARS-CoV-2 RG2674 infected in African green monkey Vero cells assessed as reduction in virus-induced cytopathic effect incubated for 5 days by microscopic analysis; assay type: functional, organism-based; conditions: Severe acute respiratory syndrome coronavirus 2, RG2674, Vero, 120 h
[5] = target: Replicase polyprotein 1ab (Severe acute respiratory syndrome coronavirus 2) (UniProt P0DTD1); test: Binding affinity to C-terminal His6-tagged recombinant SARS-CoV-2 MPro expressed in Escherichia coli BL21 (DE3) assessed as change in enthalpy by ITC assay
Summary of the method: (§1)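 E. coli BL21(DE3) Mpro, made untagged by 3C cleavage and SEC, was dialysed into 25 mM Tris-HCl pH 7.6, 20 mM NaCl, 1 mM TCEP. 20–25 µM protein in the cell was titrated with 160–250 µM compound at 28 °C, 0.5% DMSO on both sides, 2.5 µL injections every 180 s. One-site fit with stoichiometry fixed at 1 gave ΔH, ΔS and KD.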

[6] = Cytotoxicity against African green monkey Vero cells assessed as change in cell morphology by microscopic analysis; assay type: toxicity, cell-based; conditions: chlorocebus sabaeus
Summary of the method: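 Vero CCL81 cells were run in parallel with the antiviral assay in DMEM 2% FCS for 5 days at 37 °C. The value is the minimum concentration causing a microscopically detectable change in cell morphology.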

[7] = Stability of compound in PBS buffer at pH 7 at 25 to […] degreeC measured for 3 to 24 hrs by HPLC analysis; assay type: physicochemical; conditions: time 3-24 hrs
Summary of the method: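 Peptide at 0.3 mg/mL was held in PBS pH 7.0 at 25 °C and 37 °C for 24 h. The peptide peak area was followed by RP-HPLC on C18 with detection at 220 nm, sampled at 3, 6, 8 and 24 h.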

[8] = tested on: Vero; test: Cytotoxicity against African green monkey Vero cells assessed as reduction in cell growth by Coulter counter analysis; assay type: toxicity, cell-based; conditions: chlorocebus sabaeus
Summary of the method: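 Mock-infected Vero CCL81 cultures were treated with the compound dilution series in DMEM 2% FCS for 5 days at 37 °C.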

[9] = Cytotoxicity against HELF cells assessed as change in cell morphology; assay type: toxicity, cell-based; conditions: human
[10] = target: T1, Replicase polyprotein 1ab; test: Binding affinity to C-terminal His6-tagged recombinant SARS-CoV-2 MPro expressed in Escherichia coli BL21 (DE3) assessed as dissociation constant by ITC assay; summary of the method: as §1
[11] = tested on: Human betaherpesvirus 5; test: Antiviral activity against HCMV AD-169 infected in HELF cells assessed as reduction in viral replication; assay type: functional, organism-based; conditions: Human betaherpesvirus 5, AD-169, HELF
[12] = tested on: SARS-CoV-2; test: Antiviral activity against SARS-CoV-2 NVDBB-2220 infected in African green monkey Vero cells assessed as reduction in virus-induced cytopathic effect incubated for 5 days by microscopic analysis; assay type: functional, organism-based; conditions: Severe acute respiratory syndrome coronavirus 2, NVDBB-2220, Vero, 120 h
[13] = target: Replicase polyprotein 1ab (Severe acute respiratory syndrome coronavirus 2) (UniProt P0DTD1); test: Binding affinity to C-terminal His6-tagged recombinant SARS-CoV-2 MPro expressed in Escherichia coli BL21 (DE3) assessed as change in gibbs free energy by ITC assay
[14] = tested on: Human betaherpesvirus 5; test: Antiviral activity against HCMV Davis infected in HELF cells assessed as reduction in viral replication; assay type: functional, organism-based; conditions: Human betaherpesvirus 5, Davis
[15] = target: Replicase polyprotein 1ab (Severe acute respiratory syndrome coronavirus 2) (UniProt P0DTD1); test: Binding affinity to C-terminal His6-tagged recombinant SARS-CoV-2 MPro expressed in Escherichia coli BL21 (DE3) assessed as change in entropy by ITC assay; summary of the method: as §1
[16] = tested on: Human alphaherpesvirus 3; test: Antiviral activity against thymidine kinase positive VZV OKA infected in HELF cells assessed as reduction in viral replication; assay type: functional, organism-based; conditions: Human alphaherpesvirus 3, OKA
[17] = tested on: Human alphaherpesvirus 3; test: Antiviral activity against thymidine kinase deficient VZV 07-1 infected in HELF cells assessed as reduction in viral replication; assay type: functional, organism-based; conditions: Human alphaherpesvirus 3, 07-1, HELF
[18] = AUCt/dose in C57BL6 mouse at 1.25 mg/kg, INH; assay type: ADME, organism-based; conditions: in vivo, inhaled_or_intranasal
Summary of the method: (§2)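 Male C57BL6 mice, 6–8 weeks, 3 per group, single intranasal dose (0.5 mg/kg at 1.0 mg/mL; 1.25 mg/kg at 2.5 mg/mL) or oral dose (10 mg/kg at 1.0 mg/mL; 25 mg/kg at 2.5 mg/mL). Blood collected at 0.25, 1, 2, 4, 8 and 24 h. Cmax, Tmax and AUCt/dose were taken from plasma concentrations, given with SD.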

[19] = AUCt/dose in C57BL6 mouse at 25 mg/kg, po; assay type: ADME, organism-based; conditions: in vivo; summary of the method: as §2
[20] = Tmax in C57BL6 mouse at 1.25 mg/kg, INH; assay type: ADME, organism-based; conditions: in vivo, inhaled_or_intranasal; summary of the method: as §2
[21] = Selectivity index, ratio of EC50 for antiviral activity against SARS-CoV-2 RG2674 infected in African green monkey Vero cells to EC50 for antiviral activity against SARS-CoV-2 UC-1074 infected in African green monkey Vero cells; assay type: toxicity
[22] = Cmax in C57BL6 mouse at 0.5 mg/kg, INH measured for 0.25 to 24 hrs; assay type: ADME, organism-based; set-up: time lower 0.25 hrs, dose 0.5 mg/kg, time upper 24 hrs, route inh; conditions: in vivo, inhaled_or_intranasal; summary of the method: as §2
[23] = Tmax in C57BL6 mouse at 25 mg/kg, po; assay type: ADME, organism-based; conditions: in vivo; summary of the method: as §2
[24] = Tmax in C57BL6 mouse at 10 mg/kg, po; assay type: ADME, organism-based; conditions: in vivo; summary of the method: as §2
[25] = Cmax in C57BL6 mouse at 1.25 mg/kg, INH; assay type: ADME, organism-based; set-up: dose 1.25 mg/kg, route inh; conditions: in vivo, inhaled_or_intranasal; summary of the method: as §2
[26] = Tmax in C57BL6 mouse at 0.5 mg/kg, INH; assay type: ADME, organism-based; conditions: in vivo, inhaled_or_intranasal; summary of the method: as §2
[27] = Selectivity index, ratio of EC50 for antiviral activity against SARS-CoV-2 RG2674 infected in African green monkey Vero cells to EC50 for antiviral activity against SARS-CoV-2 NVDBB-2220 infected in African green monkey Vero cells; assay type: toxicity
[28] = AUCt/dose in C57BL6 mouse at 0.5 mg/kg, INH measured for 0.25 to 24 hrs; assay type: ADME, organism-based; conditions: in vivo, inhaled_or_intranasal, time 0.25-24 hrs; summary of the method: as §2
[29] = Cmax in C57BL6 mouse at 10 mg/kg, po; assay type: ADME, organism-based; set-up: dose 10 mg/kg, route po; conditions: in vivo; summary of the method: as §2
[30] = Cmax in C57BL6 mouse at 25 mg/kg, po; assay type: ADME, organism-based; set-up: dose 25 mg/kg, route po; conditions: in vivo; summary of the method: as §2
[31] = AUCt/dose in C57BL6 mouse at 10 mg/kg, po; assay type: ADME, organism-based; conditions: in vivo; summary of the method: as §2

CC(C)C[C@@H](C=O)NC(=O)[C@H](Cc1ccccc1)NC(=O)[C@@H]1Cc2ccccc2CN1 (H-[Tic]-Phe-Leu-aldehyde)
IC50 [1]: > 425 µM | Kd [2]: > 213 µM

CC(=O)NCC(=O)N[C@@H](Cc1c[nH]cn1)C(=O)N[C@H](C=O)Cc1c[nH]cn1 (Ac-Gly-His-His-aldehyde)
IC50 [1]: > 213 µM | Kd [2]: > 107 µM

CC(=O)NCC(=O)N[C@@H](Cc1ccccc1)C(=O)N[C@H](C=O)Cc1c[nH]cn1 (Ac-Gly-Phe-His-aldehyde)
EC50 [3]: 66.1 µM | EC50 [4]: > 100 µM | deltaH [5]: -12.7 kcal/mol | MCC [6]: ≥ 100 µM | Stability [7]: Stable | CC50 [8]: > 100 µM | MCC [9]: > 100 µM | IC50 [1]: 2.51 µM | Kd [10]: 0.64 µM | EC50 [11]: > 20 µM | EC50 [12]: 40.3 µM | Kd [2]: 1.26 µM | deltaG [13]: -8.53 kcal/mol | EC50 [14]: > 100 µM | -TdeltaS [15]: 4.16 kcal/mol | EC50 [16]: > 100 µM | EC50 [17]: > 100 µM

CCCCCCCC(=O)NCC(=O)N[C@@H](Cc1ccccc1)C(=O)N[C@H](C=O)Cc1c[nH]cn1 (Octanoyl-Gly-Phe-His-aldehyde)
AUCt/dose [18]: 150.62 kg·ng·h/mL/mg | AUCt/dose [19]: 2 kg·ng·h/mL/mg | Tmax [20]: 15 min | Ratio EC50 [21]: 8 | Cmax [22]: 177.97 ng/mL | Tmax [23]: 30 min | EC50 [3]: 5 µM | EC50 [4]: 39.9 µM | deltaH [5]: -16.4 kcal/mol | MCC [6]: ≥ 100 µM | Tmax [24]: 45 min | CC50 [8]: > 100 µM | MCC [9]: > 100 µM | Cmax [25]: 325.95 ng/mL | Tmax [26]: 15 min | IC50 [1]: 2.37 µM | Kd [10]: 0.425 µM | EC50 [11]: > 20 µM | EC50 [12]: 5.2 µM | Kd [2]: 1.19 µM | Ratio EC50 [27]: 8 | AUCt/dose [28]: 188.05 kg·ng·h/mL/mg | Cmax [29]: 22.72 ng/mg | deltaG [13]: -8.8 kcal/mol | Cmax [30]: 33.7 ng/mL | EC50 [14]: > 100 µM | -TdeltaS [15]: 7.6 kcal/mol | EC50 [16]: > 100 µM | EC50 [17]: > 100 µM | AUCt/dose [31]: 3.07 kg·ng·h/mL/mg

Nc1nc2c(ncn2COCCO)c(=O)[nH]1 [ACYCLOVIR]
MCC [9]: > 444 µM

CC(=O)NCC(=O)N[C@@H](Cc1ccc(O)cc1)C(=O)N[C@H](C=O)Cc1c[nH]cn1 (Ac-Gly-Tyr-His-aldehyde)
IC50 [1]: 198 µM | Kd [2]: 98.9 µM

CCC(CC)COC(=O)[C@H](C)N[P@](=O)(OC[C@H]1O[C@@](C#N)(c2ccc3c(N)ncnn23)[C@H](O)[C@@H]1O)Oc1ccccc1
EC50 [3]: 0.89 µM | EC50 [4]: 1.3 µM | MCC [6]: 80 µM | CC50 [8]: 70.6 µM | EC50 [12]: 0.2 µM

CC(C)(C)O[C@H]1CN[C@H](C(=O)N[C@@H](Cc2c[nH]cn2)C(=O)N[C@H](C=O)Cc2c[nH]cn2)C1 (H-[Hyp](tBu)-His-His-aldehyde)
IC50 [1]: > 170 µM | Kd [2]: > 85 µM

Ac-GGVLVQPG-NH2
EC50 [3]: 17.6 µM

O=C[C@H](Cc1c[nH]cn1)NC(=O)[C@H](Cc1c[nH]cn1)NC(=O)[C@@H]1Cc2ccccc2CN1 (H-[Tic]-His-His-aldehyde)
IC50 [1]: 37.8 µM | Kd [2]: 18.9 µM

CC(=O)NCC(=O)N[C@@H](Cc1c[nH]cn1)C(=O)N[C@H](C=O)Cc1ccc(O)cc1 (Ac-Gly-His-Tyr-aldehyde)
IC50 [1]: > 425 µM | Kd [2]: > 213 µM

O=c1[nH]c(=O)n([C@H]2C[C@H](O)[C@@H](CO)O2)cc1/C=C/Br [BRIVUDINE]
MCC [9]: > 300 µM | EC50 [16]: 0.17 µM | EC50 [17]: 4.53 µM

Nc1ccn(C[C@@H](CO)OCP(=O)(O)O)c(=O)n1 [CIDOFOVIR]
EC50 [11]: 1.08 µM | EC50 [14]: 0.25 µM

CC(C)(C)OC(=O)NCC(=O)N[C@@H](Cc1ccccc1)C(=O)N[C@H](C=O)Cc1c[nH]cn1 (Boc-Gly-Phe-His-aldehyde)
EC50 [3]: 50.2 µM | EC50 [4]: 84.9 µM | deltaH [5]: -14.5 kcal/mol | MCC [6]: ≥ 100 µM | CC50 [8]: > 100 µM | MCC [9]: > 100 µM | IC50 [1]: 6.49 µM | Kd [10]: 0.442 µM | EC50 [11]: > 20 µM | EC50 [12]: 43.3 µM | Kd [2]: 3.26 µM | deltaG [13]: -8.77 kcal/mol | EC50 [14]: > 100 µM | -TdeltaS [15]: 5.78 kcal/mol | EC50 [16]: > 100 µM | EC50 [17]: > 100 µM
